Test results: ChEMBL document CHEMBL4689842, “EUbOPEN Chemogenomics Library wave 1” (2021)

Tested on: U2OS
Assay: Multiplex assay against U2OS
Format: toxicity, cell-based
Conditions: human
How it was run: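 Hoechst33342, BioTracker Green Microtubule Cytoskeleton Dye, MitoTracker Red and Annexin V Alexa Fluor 680 were added to live cells at seeding, and imaging on a CQ1 microscope at 37°C and 5% CO2 followed compound addition. Gating by CellPathfinder machine learning separated cells into Hoechst high-intensity objects or normal cells, then normal cells into healthy, pyknosed or fragmented nuclei, then pyknosed cells into mitotic or apoptotic. Per cents of healthy-nucleus cells are reported for the tubulin, mitochondrial-mass and membrane-permeability phenotypes.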

[1] = 12 h, 1 µM, compound concentration 1 uM, replicate 1
[2] = 12 h, 1 µM, compound concentration 1 uM, replicate 2
[3] = 12 h, 10 µM, compound concentration 10 uM, replicate 1
[4] = 12 h, 10 µM, compound concentration 10 uM, replicate 2
[5] = 24 h, 1 µM, compound concentration 1 uM, replicate 1
[6] = 24 h, 1 µM, compound concentration 1 uM, replicate 2
[7] = 24 h, 10 µM, compound concentration 10 uM, replicate 1
[8] = 24 h, 10 µM, compound concentration 10 uM, replicate 2
[9] = 48 h, 1 µM, compound concentration 1 uM, replicate 1
[10] = 48 h, 1 µM, compound concentration 1 uM, replicate 2
[11] = 48 h, 10 µM, compound concentration 10 uM, replicate 1
[12] = 48 h, 10 µM, compound concentration 10 uM, replicate 2

Cc1cc2c(cc1N1C(=O)c3cccc4c(CCCO)ccc(c34)C1=O)n(C)c(=O)n2C
Population Apoptotic (%) [1]: 50%
Population Fragmented Nuclei (%) [1]: 11%
Population Healthy Nuclei (%) [1]: 82%
Population Hoechst High Intensity Objects (%) [1]: 6%
Population Membrane Permeable-Phenotype (%) [1]: 4%
Population Mitochondria Different-Phenotype (%) [1]: 7%
Population Mitotic Cells (%) [1]: 50%
Population Normal (%) [1]: 93%
Population Pyknosed Nuclei (%) [1]: 5%
Population Tubulin-Different-Phenotype (%) [1]: 6%
Total Cell Count [1]: 179
Population Apoptotic (%) [2]: 0%
Population Fragmented Nuclei (%) [2]: 6%
Population Healthy Nuclei (%) [2]: 90%
Population Hoechst High Intensity Objects (%) [2]: 8%
Population Membrane Permeable-Phenotype (%) [2]: 1%
Population Mitochondria Different-Phenotype (%) [2]: 22%
Population Mitotic Cells (%) [2]: 100%
Population Normal (%) [2]: 91%
Population Pyknosed Nuclei (%) [2]: 3%
Population Tubulin-Different-Phenotype (%) [2]: 24%
Total Cell Count [2]: 104
Population Apoptotic (%) [3]: 54%
Population Fragmented Nuclei (%) [3]: 11%
Population Healthy Nuclei (%) [3]: 72%
Population Hoechst High Intensity Objects (%) [3]: 6%
Population Membrane Permeable-Phenotype (%) [3]: 16%
Population Mitochondria Different-Phenotype (%) [3]: 44%
Population Mitotic Cells (%) [3]: 45%
Population Normal (%) [3]: 93%
Population Pyknosed Nuclei (%) [3]: 15%
Population Tubulin-Different-Phenotype (%) [3]: 68%
Total Cell Count [3]: 166
Population Apoptotic (%) [4]: 37%
Population Fragmented Nuclei (%) [4]: 20%
Population Healthy Nuclei (%) [4]: 63%
Population Hoechst High Intensity Objects (%) [4]: 9%
Population Membrane Permeable-Phenotype (%) [4]: 29%
Population Mitochondria Different-Phenotype (%) [4]: 77%
Population Mitotic Cells (%) [4]: 62%
Population Normal (%) [4]: 90%
Population Pyknosed Nuclei (%) [4]: 16%
Population Tubulin-Different-Phenotype (%) [4]: 96%
Total Cell Count [4]: 54
Population Apoptotic (%) [5]: 38%
Population Fragmented Nuclei (%) [5]: 11%
Population Healthy Nuclei (%) [5]: 80%
Population Hoechst High Intensity Objects (%) [5]: 3%
Population Membrane Permeable-Phenotype (%) [5]: 5%
Population Mitochondria Different-Phenotype (%) [5]: 18%
Population Mitotic Cells (%) [5]: 61%
Population Normal (%) [5]: 96%
Population Pyknosed Nuclei (%) [5]: 7%
Population Tubulin-Different-Phenotype (%) [5]: 10%
Total Cell Count [5]: 176
Population Apoptotic (%) [6]: 40%
Population Fragmented Nuclei (%) [6]: 7%
Population Healthy Nuclei (%) [6]: 87%
Population Membrane Permeable-Phenotype (%) [6]: 0%
Population Mitochondria Different-Phenotype (%) [6]: 27%
Population Mitotic Cells (%) [6]: 60%
Population Pyknosed Nuclei (%) [6]: 5%
Population Tubulin-Different-Phenotype (%) [6]: 17%
Total Cell Count [6]: 96
Population Apoptotic (%) [7]: 59%
Population Fragmented Nuclei (%) [7]: 15%
Population Healthy Nuclei (%) [7]: 70%
Population Hoechst High Intensity Objects (%) [7]: 3%
Population Membrane Permeable-Phenotype (%) [7]: 5%
Population Mitochondria Different-Phenotype (%) [7]: 35%
Population Mitotic Cells (%) [7]: 40%
Population Normal (%) [7]: 96%
Population Pyknosed Nuclei (%) [7]: 14%
Population Tubulin-Different-Phenotype (%) [7]: 38%
Total Cell Count [7]: 159
Population Apoptotic (%) [8]: 80%
Population Fragmented Nuclei (%) [8]: 18%
Population Healthy Nuclei (%) [8]: 62%
Population Hoechst High Intensity Objects (%) [8]: 11%
Population Membrane Permeable-Phenotype (%) [8]: 41%
Population Mitochondria Different-Phenotype (%) [8]: 76%
Population Mitotic Cells (%) [8]: 20%
Population Normal (%) [8]: 88%
Population Pyknosed Nuclei (%) [8]: 18%
Population Tubulin-Different-Phenotype (%) [8]: 76%
Total Cell Count [8]: 61
Population Apoptotic (%) [9]: 65%
Population Fragmented Nuclei (%) [9]: 16%
Population Healthy Nuclei (%) [9]: 72%
Population Hoechst High Intensity Objects (%) [9]: 3%
Population Membrane Permeable-Phenotype (%) [9]: 4%
Population Mitochondria Different-Phenotype (%) [9]: 43%
Population Mitotic Cells (%) [9]: 35%
Population Normal (%) [9]: 96%
Population Pyknosed Nuclei (%) [9]: 11%
Population Tubulin-Different-Phenotype (%) [9]: 16%
Total Cell Count [9]: 187
Population Apoptotic (%) [10]: 66%
Population Fragmented Nuclei (%) [10]: 6%
Population Healthy Nuclei (%) [10]: 90%
Population Hoechst High Intensity Objects (%) [10]: 10%
Population Membrane Permeable-Phenotype (%) [10]: 9%
Population Mitochondria Different-Phenotype (%) [10]: 49%
Population Mitotic Cells (%) [10]: 33%
Population Normal (%) [10]: 89%
Population Pyknosed Nuclei (%) [10]: 3%
Population Tubulin-Different-Phenotype (%) [10]: 28%
Total Cell Count [10]: 103
Population Apoptotic (%) [11]: 79%
Population Fragmented Nuclei (%) [11]: 20%
Population Healthy Nuclei (%) [11]: 53%
Population Hoechst High Intensity Objects (%) [11]: 1%
Population Membrane Permeable-Phenotype (%) [11]: 12%
Population Mitochondria Different-Phenotype (%) [11]: 32%
Population Mitotic Cells (%) [11]: 20%
Population Normal (%) [11]: 98%
Population Pyknosed Nuclei (%) [11]: 25%
Population Tubulin-Different-Phenotype (%) [11]: 14%
Total Cell Count [11]: 154
Population Apoptotic (%) [12]: 88%
Population Fragmented Nuclei (%) [12]: 22%
Population Healthy Nuclei (%) [12]: 45%
Population Hoechst High Intensity Objects (%) [12]: 8%
Population Membrane Permeable-Phenotype (%) [12]: 46%
Population Mitochondria Different-Phenotype (%) [12]: 57%
Population Mitotic Cells (%) [12]: 11%
Population Normal (%) [12]: 91%
Population Pyknosed Nuclei (%) [12]: 31%
Population Tubulin-Different-Phenotype (%) [12]: 30%
Total Cell Count [12]: 62
